KCNQ1 block – inhibitors of human KCNQ1 channel, primary screen, cell-based, thallium flux, high-throughput; Potassium voltage-gated channel subfamily KQT member 1 (Homo sapiens), P51787; CHO-K1 KCNQ1, FluxOR thallium flux fluorescence; active compounds read high; B-score at 10 µM; 310,000 compounds, 1.3% hits; AID 2642, 2010;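 active = compounds whose thallium flux B-score, printed positive for inhibition, exceeds three library SD while starting fluorescence stays within three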;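 also: channel opened by potassium depolarization with thallium stimulus after 20 min compound exposure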
KCNK9 block – KCNK9 potassium channel inhibitors, primary screen, HEK293 cells, thallium flux; FluxOR thallium flux fluorescence; active compounds read low; Potassium channel subfamily K member 9 (Homo sapiens), Q9NPC2; B-score at 10 µM; 310,000 compounds, 1.2% hits;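 active = ratio B-score over 3 SD below the library mean, with starting fluorescence within 5 SD of its mean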;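 also: negative B-score means less thallium flux so channel inhibition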
KCNQ1 act – potentiators or activators of KCNQ1 channel, primary screen, cell-based, thallium flux, high-throughput. Potassium voltage-gated channel subfamily KQT member 1 (Homo sapiens), P51787. CHO-K1 KCNQ1, thallium flux FluxOR fluorescence; active compounds read high. B-score at 10 µM. 310,000 compounds, 0.35% hits. AID 2648, 2010;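 active = fluorescence ratio B-score, a plate-corrected score, at least three library SD, with initial intensity B-score within 5 SD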
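assay system = KCNQ1-transfected CHO-K1 cells | medium = assay buffer with matched DMSO | probe or stimulus = depolarizing K+/Tl+ stimulus, K2SO4 and Tl2SO4 each 12.5 mM in 5x stock | dosing = single dose | incubation = dye 90 min, compound 20 min, room temperature | detection = kinetic FluxOR fluorescence, 10 s baseline plus 110 s post-stimulus | evaluation = ratio B score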
hERG protect – hERG rescue from dofetilide block, primary screen, cell-based, CHO-hERG, FluxOR thallium flux, dofetilide IC70. Voltage-gated inwardly rectifying potassium channel KCNH2 (Homo sapiens), Q12809. dofetilide IC70 present. activation (rescue from dofetilide block), less the hit threshold, % at 10 µM. 310,000 compounds, 0.51% hits. AID 1511, 2009;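 active = activation above the mean of controls blocked by dofetilide plus 5 SD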;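 also: thallium influx through hERG after potassium depolarization seen as dye fluorescence rise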
KCNK3 block – human KCNK3 channel inhibitors, primary screen, CHO cells, FluxOR thallium flux, B-score; Potassium channel subfamily K member 3 (Homo sapiens), O14649; FluxOR fluorescence; active compounds read low; B-score at 10 µM; 340,000 compounds, 0.84% hits; AID 602410, 2012;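 active = B-score under library mean minus 4 SD, starting fluorescence ratio at most library mean plus 5 SD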;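 also: more negative B-score means stronger inhibition of thallium flux through KCNK3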
KCC2 mod – KCC2 cotransporter modulators, thallium flux, primary screen, cell-based, HEK293 KCC2, FluoZin-2 fluorescence, MLSMR; Solute carrier family 12 member 5 (Homo sapiens), Q9H2X9; KCC2 cells, thallium flux FluoZin-2 fluorescence; B-score of Tl+ flux slope (higher = more flux/activation; lower = inhibition) at 10 µM; 190,000 compounds, 2.2% hits; AID 1456, 2008;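 active = thallium flux slope and its plate-corrected score both differing from the plate sample mean at a set confidence after two filtering rounds, in either direction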;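 also: slope of fluorescence scaled to starting intensity during 10 to 20 s after thallium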
Target sequence (Q9H2X9 whole entry, looked up): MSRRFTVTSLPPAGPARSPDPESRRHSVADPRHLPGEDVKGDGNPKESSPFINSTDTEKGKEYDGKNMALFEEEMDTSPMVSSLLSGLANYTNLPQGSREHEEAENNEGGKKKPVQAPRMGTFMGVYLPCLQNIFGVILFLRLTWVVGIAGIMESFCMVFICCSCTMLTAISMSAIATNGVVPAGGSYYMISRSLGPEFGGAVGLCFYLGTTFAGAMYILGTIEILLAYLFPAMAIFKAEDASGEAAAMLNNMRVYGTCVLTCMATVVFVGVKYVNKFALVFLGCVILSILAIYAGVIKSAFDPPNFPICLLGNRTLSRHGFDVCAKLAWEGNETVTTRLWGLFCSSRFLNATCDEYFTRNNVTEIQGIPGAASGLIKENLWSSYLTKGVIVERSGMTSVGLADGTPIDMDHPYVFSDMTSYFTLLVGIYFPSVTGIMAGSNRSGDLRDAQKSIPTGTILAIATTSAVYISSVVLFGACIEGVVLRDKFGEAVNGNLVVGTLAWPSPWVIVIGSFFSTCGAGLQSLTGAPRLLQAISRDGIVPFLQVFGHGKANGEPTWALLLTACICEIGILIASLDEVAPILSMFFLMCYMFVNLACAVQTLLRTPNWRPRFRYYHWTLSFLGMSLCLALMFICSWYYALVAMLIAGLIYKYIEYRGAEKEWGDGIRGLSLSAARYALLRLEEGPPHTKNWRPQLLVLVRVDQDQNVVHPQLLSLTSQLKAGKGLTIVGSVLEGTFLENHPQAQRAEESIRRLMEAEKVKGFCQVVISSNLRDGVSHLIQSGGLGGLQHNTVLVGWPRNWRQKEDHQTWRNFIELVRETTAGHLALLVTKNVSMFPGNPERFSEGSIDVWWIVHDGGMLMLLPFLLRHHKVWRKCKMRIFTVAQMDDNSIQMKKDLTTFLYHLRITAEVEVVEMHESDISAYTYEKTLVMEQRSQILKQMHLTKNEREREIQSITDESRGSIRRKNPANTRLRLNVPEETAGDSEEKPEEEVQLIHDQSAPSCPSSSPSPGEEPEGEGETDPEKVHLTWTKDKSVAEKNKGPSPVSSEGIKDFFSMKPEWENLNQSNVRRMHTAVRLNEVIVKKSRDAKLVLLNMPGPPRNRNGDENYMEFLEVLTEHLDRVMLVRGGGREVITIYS
KCC2 sec1 – KCC2 modulators in sodium-free buffer, confirmation, cell-based, HEK293 KCC2, thallium flux, secondary assay. shares compounds with KCC2 mod. FluoZin2 fluorescence; active compounds read high. normalised thallium flux (F/F0 slope) at 10 µM. 3,700 compounds, 15% hits;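 active = thallium flux slope above the same plate's solvent-only control mean plus 3 SD; inconclusive = the two replicate wells disagree; inactive = no significant difference from solvent-only control wells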
KCC2 bumet counter – thallium flux persisting under bumetanide in KCC2 cells, confirmation, counter-screen for KCC2 modulator project, cell-based, HEK293 KCC2, FluoZin2, secondary assay 3 | shares compounds with KCC2 mod | HEK293-KCC2 + bumetanide/ouabain; active compounds read high | normalized thallium flux at 10 µM | 3,700 compounds, 49% hits;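 active = thallium entry rate above the same plate's blocked-transporter control wells by more than 3 SD; inconclusive = the two repeat wells disagree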;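 also: raw slope of fluorescence over initial fluorescence between 10 and 20 s after thallium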
KCC2 sec2 – KCC2 modulators without ouabain present, confirmation, cell-based, HEK293 KCC2, thallium flux, FluoZin2, secondary assay 2. shares compounds with KCC2 mod. thallium flux FluoZin2 fluorescence; actives lie on both sides; F/F0 rise rate, 10–20 s post-thallium. normalized thallium flux at 10 µM. 3,700 compounds, 23% hits;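 active = thallium flux slope more than 3 SD above or below the plate's solvent-only control mean, mostly below; inconclusive = the two repeat wells disagreed; inactive = no significant shift from solvent-only controls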
HEK293 Tl flux – thallium flux modulation in parental HEK cells, confirmation, counter-screen for KCC2 modulator project, cell-based, counterscreen 1. shares compounds with KCC2 mod. HEK293 parental cells, thallium flux FluoZin2, ouabain; baseline-ratio fluorescence slope, 10–20 s after thallium. thallium flux rate (normalised fluorescence) at 10 µM. 3,700 compounds, 46% hits. AID 1716, 2009;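 active = thallium flux rate significantly above the same plate's solvent-only control wells, beyond their mean plus 3 SD; inconclusive = the two replicate wells gave conflicting results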
KCC2 ouabain – KCC2 inhibitors and activators, ouabain retest, confirmation, HEK-KCC2 cells; raw Tl+ flux slope (below DMSO = inhibition, above = activation) at 10 µM; HEK293-KCC2, thallium flux FluoZin2 fluorescence; bidirectional: low = inhibitor, high = activator; 3,700 compounds, 48% hits; shares compounds with KCC2 mod;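 active = thallium flux slope beyond 3 SD from same-plate DMSO control mean in most replicates, usually higher, sometimes lower; inconclusive = repeat tests gave conflicting results; inactive = no significant difference from controls in most replicates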;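 also: slope of initial-normalized fluorescence between seconds 10 and 20 after thallium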
HEK counter2 – native HEK Tl+ uptake effects, second counter-screen – HEK cells, counterscreen 2, counter-screen for KCC2 modulator project, confirmation; shares compounds with KCC2 mod; HEK293 parental, thallium flux FluoZin-2 fluorescence slope; thallium flux slope at 10 µM; 3,700 compounds, 33% hits;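 active = thallium flux slope above the same plate's solvent-control mean plus 3 SD in both duplicate wells; inconclusive = duplicate wells that disagreed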;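 also: run without ouabain in cells lacking the KCC2 cotransporter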
Numbers stand for hits; i = inactive; ? = inconclusive; nt = not tested or not shown. The list is not random: actives were taken first. Their share in the collection is about 4.1%.

SMILES	KCNQ1 block	KCNK9 block	KCNQ1 act	hERG protect	KCNK3 block	KCC2 mod	KCC2 sec1	KCC2 bumet counter	KCC2 sec2	HEK293 Tl flux	KCC2 ouabain	HEK counter2
C/C(=N\NC(=O)c1cccc([N+](=O)[O-])c1)c1cccs1	i	i	i	i	i	3.82	i	0.0234	i	0.0175	?	?
CN(C)CCCNc1cc(O)c2ncccc2c1	nt	nt	nt	nt	i	nt	nt	nt	nt	nt	nt	nt
Cc1ccc(C2CC2c2n[nH]c(=S)n2-c2cccc(Cl)c2)cc1 (stereo not drawn)	i	i	i	i	i	5.6	i	0.027	i	0.011	?	i
CCOc1ccc2nc(SC3CC(=O)N(c4cccc(OC)c4)C3=O)sc2c1 (stereo not drawn)	i	i	i	i	i	4.7	0.024	0.015	i	0.0093	0.022	?
COc1ccc(-c2nnc(S/C(=C/c3ccc(Cl)cc3)C(=O)O)o2)cc1	i	i	i	i	i	-3	i	0.0055	0.023	i	0.016	i
CCOC(=O)Nc1ccc2c(c1)N(C(=O)CN)c1ccccc1CC2	i	i	i	i	i	nt	nt	nt	nt	nt	nt	nt
Cn1cnnc1Sc1ccc(/C=C(\CCC(=O)O)c2nc3ccccc3s2)cc1[N+](=O)[O-]	i	i	i	i	i	-6.8	i	i	0.025	0.0059	0.014	i
CC(OC(=O)c1cc2sccc2n1C)C(=O)NCCc1ccccc1 (stereo not drawn)	i	i	i	i	i	-5.6	i	?	?	i	0.014	i
Cn1cccc1C(=O)NC(=O)COC(=O)c1ccc(O)cc1	i	i	i	i	i	i	nt	nt	nt	nt	nt	nt
Cc1ccc(NC(=O)CSCC(=O)Nc2nnc(C)s2)cc1	i	i	i	i	i	nt	nt	nt	nt	nt	nt	nt
O=C(NCc1ccccc1F)C1CCCN(c2cnccn2)C1 (stereo not drawn)	i	i	i	i	i	nt	nt	nt	nt	nt	nt	nt
FC(F)(F)c1ccc(Cl)c(-n2c(-c3cc(-c4ccco4)[nH]n3)n[nH]c2=S)c1	i	i	i	i	i	i	nt	nt	nt	nt	nt	nt
Cc1ccc(-c2nc(NCc3cccnc3)c3ccccc3n2)cc1	i	i	i	i	i	i	nt	nt	nt	nt	nt	nt
CCN(CC)C1=N/C(=C\c2ccco2)C(=O)N1c1ccccc1	i	i	i	i	i	i	nt	nt	nt	nt	nt	nt
Cc1ccc(C(=O)OCN2C(=O)c3ccccc3C2=O)c(O)c1	i	i	i	i	i	nt	nt	nt	nt	nt	nt	nt
CC(C)(C)OC(=O)N[C@H]1C=C[C@@H](OC(=O)CC(=O)OCC(F)(F)F)C1	nt	nt	nt	nt	i	nt	nt	nt	nt	nt	nt	nt
O=C(NC1CCCCC1)C(c1ccncc1)N(C(=O)c1csnn1)c1cccc(F)c1 (stereo not drawn)	i	i	i	i	i	nt	nt	nt	nt	nt	nt	nt
COc1ccc(CCNC(=O)C(=O)NCC2OCCN2S(=O)(=O)c2cc(F)ccc2F)cc1OC (stereo not drawn)	i	i	i	i	i	nt	nt	nt	nt	nt	nt	nt
CCCn1c(SCN2C(=O)c3ccccc3C2=O)nc2cc(Cl)ccc2c1=O	i	i	31	11	i	106	0.038	0.17	0.053	0.092	0.084	0.046
Cc1ccc(Nc2nc(-c3ccc(C)cc3)c(CC(=O)O)s2)cc1	i	i	i	i	i	-3.2	i	0.0091	i	i	i	i
CCOc1ccc(NC(=S)NC(=O)c2c(Cl)c(C)nn2C)c([N+](=O)[O-])c1	i	i	i	i	i	9.4	i	0.017	i	?	?	i
Cc1nc2cc(C(=O)N3c4ccccc4CC3C)ccc2s1 (stereo not drawn)	i	i	i	i	i	nt	?	i	i	i	0.0196	?
CCOC(=O)N1CCN(C(=O)c2ccc3c(=O)n(Cc4ccccc4)c(=S)[nH]c3c2)CC1	i	i	i	i	i	4.61	i	0.0258	i	0.012	0.028	0.0112
CN(c1ccccc1)c1ccc(/C=C(\CCC(=O)O)c2nc3ccccc3s2)cc1[N+](=O)[O-]	i	i	i	i	i	-6.9	i	i	0.021	i	0.012	i
N#CCSc1ncccc1-c1nc2ccccc2[nH]1	i	i	i	i	i	i	nt	nt	nt	nt	nt	nt
COc1ccc(C(=O)NC(=S)N(C)Cc2ccccc2)cc1Br	i	i	i	i	i	11	i	0.019	i	0.022	0.044	0.016
CC(C)c1c(C(=O)N/N=C/c2cccc(OCc3ccccc3)c2)nnn1-c1nonc1N	i	i	i	i	i	nt	nt	nt	nt	nt	nt	nt
COc1ccc(/C=C(\CC(=O)O)c2nc3ccccc3s2)cc1O	i	i	i	i	i	i	nt	nt	nt	nt	nt	nt
Cc1c(C=C(C#N)c2ccc([N+](=O)[O-])cc2)c(=O)n(-c2ccccc2)n1C	nt	nt	nt	nt	i	nt	nt	nt	nt	nt	nt	nt
COc1ccccc1Oc1nc2c(c(=O)n(Cc3ccccc3F)c(=O)n2C)n1C	i	i	i	i	i	i	nt	nt	nt	nt	nt	nt

Compound activity as filed in PubChem BioAssay.
